# The list is not random: actives were taken first. Their share in the collection is about 4.3%.
# CHO parental Ca – ATP-evoked calcium signal inhibitors, parental CHO, primary screen, counter-screen for OX1R antagonist project, cell-based, fluorescence, Fluo-8 calcium dye. inhibition, % at 5.6 µM. hit rate 0.63% among 330,000. parental CHO-K1, ATP-induced calcium, Fluo-8 fluorescence;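 active = inhibition above that plate's mean sample inhibition plus 3 SD, cut at about 26% in these data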;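 also: 0% = ATP-challenged DMSO wells and 100% = DMSO wells without ATP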
#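 Material: Parental CHO cells | Reagent: ATP | Compound dosing: Single nominal dose of 5.6 µM per compound | Detection: Intracellular calcium via Fluo-8 no-wash fluorescent dye | Read-out: % inhibition of ATP-induced calcium mobilization | Benchmarks: Low control ATP plus DMSO, high control DMSO only | Replicates: Singlicate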
# TAAR1 agonist – human TAAR1 agonists, primary screen, Fluo-8 calcium fluorescence, CHO RD-HGA16 cells; Trace amine-associated receptor 1 (Homo sapiens), Q96RJ0; vehicle wells 0%, saturating PEA agonist 100%; activation, % at 3 µM; hit rate 0.99% among 360,000; AID 624467, 2012;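 active = activation above the mean activation of all test compounds in the run plus 3 SD, cut at about 38% in these data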
#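 Repeats: no replicates (n 1) | Material: CHO-derived RD-HGA16 cells with stable Gα16 and human TAAR1 | Technique: Kinetic Fluo-8 calcium fluorescence | Schedule: 17-24 h seeding, 75 min 37 °C dye, 30 min RT | Evaluation: % activation from peak over basal fluorescence ratio, DMSO-to-PEA scaled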
# OX1R antag-1 – OX1R (HCRTR1) antagonists, primary screen, fluorescence, CHO/OX1R cells, Fluo-8 calcium, orexin A. hit rate 0.43% among 330,000. Orexin/Hypocretin receptor type 1 (Homo sapiens), O43613. AID 434989, 2010. Fluo-8 calcium fluorescence. inhibition, % at 5 µM;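 active = inhibition above its plate's threshold, mean inhibition of all tested compounds on the plate plus 3 SD, cut at about 37% in these data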;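 also: 0% = orexin A challenge wells and 100% = SB-334867-A antagonist wells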
# Target sequence (O43613 whole entry, looked up): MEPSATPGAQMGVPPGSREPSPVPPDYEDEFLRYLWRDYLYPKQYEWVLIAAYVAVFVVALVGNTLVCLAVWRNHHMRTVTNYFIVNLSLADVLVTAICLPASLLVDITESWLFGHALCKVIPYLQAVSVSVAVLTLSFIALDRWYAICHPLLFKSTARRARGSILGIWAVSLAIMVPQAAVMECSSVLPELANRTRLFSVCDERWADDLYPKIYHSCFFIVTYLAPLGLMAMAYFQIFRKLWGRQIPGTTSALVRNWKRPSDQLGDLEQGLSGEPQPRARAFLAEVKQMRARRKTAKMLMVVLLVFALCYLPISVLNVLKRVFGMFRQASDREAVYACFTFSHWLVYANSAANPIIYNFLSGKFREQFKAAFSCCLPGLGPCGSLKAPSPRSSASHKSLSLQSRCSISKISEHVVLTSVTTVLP
# TAAR1 antagonist – human TAAR1 antagonists, primary screen, Fluo-8 calcium fluorescence, CHO RD-HGA16 cells | AID 624466, 2012 | inhibition, % at 3 µM | Trace amine-associated receptor 1 (Homo sapiens), Q96RJ0 | hit rate 1.5% among 360,000 | antagonist;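 active = inhibition above a per-plate cutoff, the mean inhibition of test compounds on that plate plus 3 SD, cut at about 49% in these data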;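 also: 0% = DMSO plus EC80 beta-PEA response and 100% = DMSO alone without agonist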
#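 Test system: CHO RD-HGA16 cells bearing hTAAR1 | Reagent: β-PEA, EC80 | Compound dosing: 3 µM, single point | Schedule: Dye loading 75 min at 37 °C, then 30 min room temperature | Signal: Calcium fluorescence with Fluo-8 | Evaluation: Percent inhibition of PEA-evoked calcium signal, max/basal emission ratio | Control set: DMSO-only wells and EC80 β-PEA-stimulated wells | Repeats: Singlicate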
# GalR3 antag – GalR3 antagonists in HEK293 cells, primary screen, cell-based, fluorescence readout; Galanin receptor type 3 (Homo sapiens), O60755; HEK293 GalR3-CNG cAMP membrane potential fluorescence; galR3 body fused to GalR1 C-terminus; inhibition, % at 3 µM; hit rate 0.44% among 360,000; AID 651719, 2012;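 active = inhibition above the screen-wide average plus 3 SD, cut at about 13% in these data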;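 also: forskolin and galanin both at EC90 stimulate the cells; cAMP rise reported by CNG channel membrane potential dye signal; 0% = forskolin plus galanin with DMSO and 100% = forskolin alone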
# Target sequence (O60755 1-299 limits assumed): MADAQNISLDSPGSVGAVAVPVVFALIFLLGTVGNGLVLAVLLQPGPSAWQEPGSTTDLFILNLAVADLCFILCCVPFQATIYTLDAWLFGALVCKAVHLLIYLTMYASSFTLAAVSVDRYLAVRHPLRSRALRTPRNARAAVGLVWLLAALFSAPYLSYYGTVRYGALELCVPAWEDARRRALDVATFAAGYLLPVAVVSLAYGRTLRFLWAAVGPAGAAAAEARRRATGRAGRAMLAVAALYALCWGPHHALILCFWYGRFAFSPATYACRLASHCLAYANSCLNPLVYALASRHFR
# OX1R antag-2 – antagonists of human orexin 1 receptor (OX1R); hit rate 1.8% among 330,000; Orexin/Hypocretin receptor type 1 (Homo sapiens), O43613; AID 485270, 2010; inhibition, % at 6.6 µM; OX1R-expressing cells, FRET antagonist read-out; in the data active = inhibition mostly above about 38%, no sharp cut-off; inactive = mostly below about 40%;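 also: 0% = agonist challenge alone and 100% = reference antagonist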
# * marks the source's active call; other numbers are inactive results; nt = no result shown.
SMILES,CHO parental Ca,TAAR1 agonist,OX1R antag-1,TAAR1 antagonist,GalR3 antag,OX1R antag-2
Cc1ccc(Nc2nc(C)c(CCC(C)C)c(=O)[nH]2)cc1,-21.2,1.8,-14.8,14.4,-3.4,-2.2
Cc1cc(OCC(=O)NC2CC2)c2c(C)c(C)c(=O)oc2c1,-13.9,-0.3,-13.7,-13.8,-7.2,28.3
O=C(Nc1ccc(C2=NCCN2)cc1)c1ccc(C(=O)Nc2ccc(C3=NCCN3)cc2)c([N+](=O)[O-])c1,-16.7,0.1,-12.2,2.6,-8.1,38.4*
CC1Cc2ccccc2N1C(=O)c1ccc(N2CCCC2)c([N+](=O)[O-])c1 (stereo not drawn),-5.5,5.6,-25.6,41.9,-4.3,29.1
CN(C)CCCNC(=O)C[C@H]1C[C@H](C(=O)N2CCOCC2)[C@@]2(C)c3[nH]c4ccc(Cl)cc4c3CCN2C1=O,-13.8,6.0,-20.4,-12.5,3.0,7.4
O=C(CCCSc1ccccc1)Nc1ccc(Cl)c(S(=O)(=O)N2CCOCC2)c1,9.8,13.4,35.2,33.3,-4.9,32.0*
Cc1ccc(S(=O)(=O)N2C[C@H]3C(=O)C[C@@H](c4ccccc4)N(S(=O)(=O)c4ccc(C)cc4)[C@H]3C[C@H]2c2cccc(C)c2)cc1,nt,0.2,nt,-18.7,-5.3,nt
CC(C)OC(=O)c1cc2ccccc2[nH]1,-6.6,6.5,-12.2,-4.1,-9.3,17.8
CCOc1ccc(-c2c(C(=O)N/N=C/c3ccncc3)nnn2-c2nonc2N)cc1,-18.2,12.6,-1.3,-28.7,-1.9,5.9
O=C(O)c1ccc(C(=O)c2ccc3c(c2)C(=O)N(CC2CCCO2)C3=O)cc1 (stereo not drawn),1.2,3.7,-2.1,-14.1,-0.5,55.5*
Cc1cccc(NC(=S)/N=C(\N)Nc2nc(C)c3ccccc3n2)c1,-8.1,-0.3,12.4,-18.0,-11.7,75.8*
Cc1cc(C)c2c(N)c(C(=O)N/N=C/c3cccnc3)sc2n1,-7.9,2.1,-19.4,14.4,3.4,47.1*
COc1ccccc1N1N=C(c2ccc([N+](=O)[O-])cc2)CC1c1ccccc1 (stereo not drawn),54.6*,22.8,58.0*,25.5,-0.1,7.0
N#Cc1c(-c2cccs2)cc(-c2cccnc2)nc1N,-20.4,9.2,-13.3,13.4,-0.7,46.3*
NC(=O)CNC(=O)[C@@H]1CC2(CC(c3cccc([N+](=O)[O-])c3)=NO2)CN1C(=O)c1ccccc1 (stereo partly drawn),-6.2,6.0,-6.7,-8.9,-9.4,43.8
Cc1c(C(=O)Nc2ccccn2)oc2c(Cl)cccc12,-47.2,6.5,-24.8,-5.6,-6.3,34.4*
Cc1cc(NC(=O)c2ccc3nccnc3c2)ccc1Br,-3.3,34.6,12.4,45.9,-6.6,48.2*
COc1ccc(NS(=O)(=O)c2cccc(C(=O)NCC(c3ccc(F)cc3)N3CCOCC3)c2)cc1 (stereo not drawn),-17.6,9.7,0.2,-2.0,-4.9,54.6*
COc1cccc2c1C(=O)c1c(O)c3c(c(O)c1C2=O)C[C@](O)(C(C)=O)C[C@H]3O[C@@H]1C[C@@H](N)[C@@H](O)[C@@H](C)O1,9.6,8.0,3.6,8.8,5.0,48.7*
CC(C)(C)C(=O)Nc1ccccc1C(=O)Nc1cc(Cl)ccc1Cl,-15.0,54.0*,-33.1,26.5,-0.7,15.0
Cn1c(SCC2CCCO2)nnc1-c1ccc([N+](=O)[O-])cc1 (stereo not drawn),-22.0,2.2,-7.5,-15.3,4.3,41.5*
COc1ccc(OC)c(-c2csc(NC(=O)CSc3ccc([N+](=O)[O-])cc3)n2)c1,0.7,3.9,-17.1,48.6*,-3.2,31.3
Cc1[nH]cnc1C(=O)N/N=C/c1ccc([N+](=O)[O-])s1,4.5,2.5,-14.4,-5.4,-10.9,71.2*
CCS(=O)c1ccccc1C(=O)OCC(=O)N1CCC(c2ccccc2)=N1 (stereo not drawn),-20.1,11.5,-15.1,-2.1,-7.3,5.7
COc1ccc(Nc2nc(N)c([N+](=O)[O-])c(N3CCOCC3)n2)cc1,-46.9,6.5,-33.8,30.8,-0.6,23.1
SMILES,CHO parental Ca,TAAR1 agonist,OX1R antag-1,TAAR1 antagonist,GalR3 antag,OX1R antag-2
c1ccc(NCCc2ccccn2)cc1,nt,-0.3,nt,21.7,-3.8,nt
CCN(Cc1ccccc1)c1ccc(/C=C(\C#N)c2ccccn2)cc1,-23.7,4.1,-25.1,-4.1,-0.1,25.1
O=C(N/C(=C/c1cccc([N+](=O)[O-])c1)C(=O)N1CCOCC1)c1ccccc1Br,9.9,3.4,0.4,5.1,-2.4,58.2*
CCN1/C(=C/c2ccc3ccccc3[n+]2CCCS(=O)(=O)[O-])C=Cc2cc(C)ccc21,nt,-0.5,nt,4.5,-5.1,nt
CCOC(=O)c1ccc(NC(=O)Nc2ccc(F)cc2)cc1,21.9,34.9,1.1,13.8,-9.0,52.0*
Cc1nc(N)nc(N(C)c2ccccc2)c1Br,nt,8.4,nt,17.6,-1.3,nt
Cc1ccc(S(=O)(=O)Nn2c(O)c(C=C3N=c4ccccc4=N3)sc2=S)cc1,-15.2,11.1,-17.7,33.0,0.8,5.9
Cc1nn(Cc2c(Cl)cccc2Cl)c(C)c1NC(=O)/C=C/c1cnn(C)c1C,-4.9,-0.4,5.6,12.2,-3.7,55.7*
O=C(Nc1ccc(Br)c(C(F)(F)F)c1)c1ccc(C(F)(F)F)cc1,39.9*,2.7,60.2*,5.9,-2.2,61.5*
C=CCC[C@H](Cc1ccc(F)cc1)C(=O)OC[C@H](Cc1c[nH]c2ccccc12)NC(=O)[C@H](CC=C)CC(=O)N[C@H](CO)Cc1ccccc1,-10.6,0.2,-1.9,0.1,-11.6,12.1
CCOc1ccc(NC(=O)C2CC(=O)N(CCc3ccc(OC)c(OC)c3)C2)cc1OCC (stereo not drawn),-18.5,1.3,-17.9,4.3,-2.5,11.1
O=C1Nc2ccccc2C1=O,-7.4,0.6,1.4,3.7,0.5,9.4
O=C(COC(=O)[C@@H]1CCCN1C(=O)c1cccs1)Nc1ccc(F)cc1[N+](=O)[O-],-24.0,0.1,-19.3,-12.2,-5.1,63.9*
COc1ccc2[nH]c(C(=O)N/N=C/c3ccccc3OC)cc2c1,-5.9,3.7,-2.8,23.7,-0.1,55.9*
CCCCn1c(N)c(N(C)C(=O)c2ccc(-n3cccn3)cc2)c(=O)[nH]c1=O,-8.7,4.1,-7.4,-2.3,-3.5,5.1
